Data: ChEMBL document CHEMBL4251598, “Development of novel bis-pyrazole derivatives as antitumor agents with potent apoptosis induction effects and DNA damage” (Eur J Med Chem, 2018)
The source made the active and inactive calls.

How the values were obtained:
[1] = Acute toxicity in ICR mouse assessed as survival at 312.5 mg/kg, ip measured on day 14; assay type: organism-based; details: in vivo
How it was run: (§1)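 Female ICR mice, 10 per group, single intraperitoneal injection at 488.3, 390.6, 312.5, 250 or 200 mg/kg, or vehicle control. Survival, eating, drinking, body weight and activity were monitored for up to 14 days after dosing. MTD was defined as the highest dose giving no drug-related moribund state or death, with temporary body-weight loss within 20%. LD50 was calculated from mortality.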

SMMC-7721 [2] = assay: Induction of apoptosis in human SMMC7721 cells assessed as reduction in Bcl2 expression after 72 hrs by Western blot analysis; assay type: functional, cell-based
How it was run: (§2)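 Sub-confluent SMMC-7721 cells treated with vehicle, compound or ADM at indicated concentrations for 72 h. Lysed on ice in NP-40/deoxycholate/SDS buffer with PMSF and leupeptin. Up to 50 µg protein run on SDS-PAGE, transferred to PVDF and probed with specific antibodies; ECL detection. Bands quantified by densitometry relative to β-actin, mean ± SD of three experiments.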

SMMC-7721 [3] = assay: Induction of apoptosis in human SMMC7721 cells assessed as apoptotic cells at 3.2 uM after 72 hrs by FITC-Annexin-V/7AAD/propidium iodide staining based flow cytometry relative to control; assay type: functional
How it was run: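 SMMC-7721 cells cultured overnight, then treated in triplicate with 0.2, 0.8 or 3.2 μM, vehicle, or ADM (3.2 μM) for 72 h. Stained with annexin V and PI (methods section: APC-annexin V/7-AAD) for 15 min at room temperature. Mean ± SD of three independent experiments.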

SMMC-7721 [4] = assay: Induction of apoptosis in human SMMC7721 cells assessed as increase in cleaved caspase-3 expression at 0.2 to 3.2 uM after 72 hrs by Western blot analysis relative to control; assay type: functional, cell-based; how it was run: as §2
SMMC-7721 [5] = assay: Induction of apoptosis in human SMMC7721 cells assessed as increase in cleaved PARP expression at 3.2 uM after 72 hrs by Western blot analysis relative to control; assay type: functional, cell-based; how it was run: as §2
L02 = assay: Cytotoxicity against human LO2 cells assessed as reduction in cell survival at 0.2 to 5 uM after 72 hrs by MTT assay; assay type: cell-based; details: l02, 72 h
How it was run: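 LO2 normal liver cells in DMEM with 10% FBS, plated at 10^4 cells/mL, adhered overnight. Exposed to graded concentrations for 72 h alongside SMMC-7721. MTT added for the last 4 h, formazan dissolved in DMSO, A570 read. Percent inhibition, mean ± SD of three independent experiments.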

SGC-7901 [6] = assay: Potency index, ratio of 5-FU IC50 to compound IC50 for human SGC7901 cells; assay type: functional
HCT-116 = assay: Potency index, ratio of ADM IC50 to compound IC50 for human HCT116 cells; assay type: functional
SMMC-7721 [7] = assay: Antitumor activity against human SMMC7721 cells xenografted in BALB/c mouse assessed as tumor growth inhibition at 15 mg/kg, ip measured after 19 days relative to control; assay type: functional; details: SMMC-7721, ip, 456 h, read-out: TGI
How it was run: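 Female BALB/c nude mice, 5-6 weeks old, inoculated subcutaneously with 10^6 SMMC-7721 cells. At 50-100 mm³ tumours, mice were randomized to ip compound (15 or 30 mg/kg), ADM (15 mg/kg) or vehicle, n = 6 per group. Caliper volume ½(L×W²) measured every 3 days to day 19, with body weight monitored. Tumours excised and weighed at the end.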

[8] = Acute toxicity in ICR mouse assessed as survival at 250 mg/kg, ip measured on day 14; assay type: organism-based; details: in vivo; how it was run: as §1
SGC-7901 [9] = assay: Antiproliferative activity against human SGC7901 cells after 72 hrs by MTT assay; assay type: functional, cell-based; details: SGC-7901, 72 h
How it was run: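 Cells in DMEM with 10% FBS, 10^4 cells/mL, adhered overnight at 37 °C, 5% CO2. Treated in triplicate with a range of concentrations for 72 h. MTT (5 mg/mL solution) added for the last 4 h, formazan dissolved in DMSO, absorbance read at 570 nm. IC50 calculated from percent inhibition. Mean ± SD of three independent experiments.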

[10] = Acute toxicity in ICR mouse assessed as survival at 488.3 mg/kg, ip measured on day 14; assay type: organism-based; details: in vivo; how it was run: as §1
Mus musculus = assay: Acute toxicity in ICR mouse assessed as effect on drinking behaviour at 200 mg/kg, ip measured up to 14 days post dose; assay type: organism-based; details: in vivo, 336 h; how it was run: as §1
SMMC-7721 [11] = assay: Induction of apoptosis in human SMMC7721 cells assessed as increase in cleaved PARP expression at 0.2 to 3.2 uM after 72 hrs by Western blot analysis relative to control; assay type: functional, cell-based; how it was run: as §2

Compound: COc1ccc(Oc2c(/C=N\OCc3c(Cl)c(-c4ccc(Cl)cc4)nn3C)c(C)nn2C)cc1
- survival at 14 day [1]: 60%
- Activity (SMMC-7721 [2]): Dose-dependent effect
- Activity (SMMC-7721 [3]): 63.2%
- Activity (SMMC-7721 [4]): Active
- Activity (SMMC-7721 [5]): Active
- Activity (L02): Non-Toxic
- Ratio IC50 (SGC-7901 [6]): 17 - 50
- Ratio IC50 (HCT-116): 2 - 3
- inhibition in vivo at 15 mg/kg (SMMC-7721 [7]): 44%
- survival at 14 day [8]: 70%
- IC50 (SGC-7901 [9]): 2.01 µM
- survival at 14 day [10]: 10%
- Activity (Mus musculus): Non-Toxic
- Activity (SMMC-7721 [11]): Active
